Here are results for six molecules from ChEMBL document CHEMBL4368899, “Novel carbohydrate modified berberine derivatives: synthesis and in vitro anti-diabetic investigation” (Medchemcomm, 2019).

In data set [1] the test system is HepG2. Kind of data set: Antidiabetic activity in human HepG2 cells assessed as increase in glucose consumption at 5 ug/mL after 48 hrs by glucose oxidase method relative to berberine. In kind it is functional. An outline of the steps:
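HepG2 cells were grown in DMEM with 10% heat-inactivated FBS and penicillin/streptomycin. They were seeded at 2×10^5 cells per well and cultured 12 h at 37 °C in 5% CO2. Cells were then exposed to 5.0 µg mL⁻¹ compound for two days. A DMSO solvent control and a blank were run. Glucose was measured by glucose oxidase. Consumption = blank-well glucose minus glucose remaining in treated wells. Means ± SD, n = 8, expressed as % increase over berberine.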

A short description of data set [2]: Stability of compound in acetonitrile/water at 1:1 ratio at pH 1.5 assessed as compound degradation after 5 hrs by HPLC analysis. It is filed as physicochemical. Conditions: acetonitrile/water 1:1, pH 1.5; read-out: Drug degradation. An outline of the steps: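 Remaining compound after 5 h was quantified by HPLC on a C8 column (250 × 4.6 mm, 5 µm). Elution used 50% acetonitrile in 0.05 mol L⁻¹ aqueous KH2PO4 at 1 mL min⁻¹, with detection at 320 nm.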

A short description of data set [3]: Aqueous solubility of compound. In kind it is physicochemical. The note with it: water.
Data set [4] concerns HepG2. As to the kind of experiment: Cytotoxicity against human HepG2 cells after 12 hrs by CCK-8 assay. It is filed as cell-based. Conditions: for IC50: Homo sapiens, HepG2, 12 h; for Activity: human, hepg2, 12 h. The essentials:
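Cells were cultured in DMEM/10% heat-inactivated FBS with penicillin/streptomycin at 37 °C, 5% CO2, and harvested with trypsin at 80–90% confluence. They were plated at 1×10^5 cells per mL, and medium was refreshed after 12 h. Cells were treated 12 h with 0.2–625 µg mL⁻¹ compound dissolved in 0.5% DMSO–water. CCK-8 was added for 4 h, then A570 read, correcting for compound colour. IC50 is relative to untreated cells as 100%. n = 3.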

As for `COc1ccc2cc3[n+](cc2c1OCc1cn([C@H]2O[C@H](CO)[C@@H](O)[C@H](O)[C@@H]2O)nn1)CCc1cc2c(cc1-3)OCO2.[Cl-]`, the Activity is reported as 10.81% with HepG2 [1] and “Dose-dependent effect” in the data set on HepG2 [4]. Further, in data set [2], the degraded at 5 h was 0.3%. The amount in solution in data set [3] (solubility) came to 9000 µg/mL. Also, it took 72.2 µg/mL to reach half-maximal inhibition in the data set on HepG2 [4] (IC50).

As for `COc1ccc2cc3[n+](cc2c1OCc1cn([C@@H]2O[C@H](CO)[C@@H](O)[C@H]2O)nn1)CCc1cc2c(cc1-3)OCO2.[Cl-]`, the Activity with HepG2 [1] is 14.83%. In the data set with HepG2 [4], the midpoint of inhibition, the IC50, lay at 44 µg/mL and the Activity result was “Dose-dependent effect”.

Turning to `COc1ccc2cc3[n+](cc2c1OCc1cn([C@@H]2O[C@H](CO)[C@@H](O)[C@H](O)[C@H]2O)nn1)CCc1cc2c(cc1-3)OCO2.[Cl-]`, the Activity in the data set with HepG2 [1] came to 2.23%. Besides, in the data set with HepG2 [4], the IC50 (as a rule, the midpoint of a concentration-inhibition curve) came out at 62.9 µg/mL and the Activity entry is recorded as “Dose-dependent effect”.

On to `COc1ccc2cc3[n+](cc2c1OCc1cn([C@@H]2O[C@@H](C)[C@H](O)[C@@H](O)[C@H]2O)nn1)CCc1cc2c(cc1-3)OCO2.[Cl-]`, for which the Activity is listed as -3.6% in the data set on HepG2 [1] and “Dose-dependent effect” in the data set with HepG2 [4]. The molecule further had an IC50 in the data set on HepG2 [4] of 49.3 µg/mL.

In the case of `COc1ccc2cc3[n+](cc2c1OCc1cn([C@@H]2O[C@H](CO)[C@H](O)[C@H](O)[C@H]2O)nn1)CCc1cc2c(cc1-3)OCO2.[Cl-]`, in the data set on HepG2 [1], the Activity is 0.21%. In the data set on HepG2 [4], half-maximal inhibition (IC50) required 59.3 µg/mL and the Activity entry is recorded as “Dose-dependent effect”.

Take `COc1ccc2cc3[n+](cc2c1OC)CCc1cc2c(cc1-3)OCO2.[Cl-]` [BERBERINE CHLORIDE]: in data set [2], the degraded at 5 h is 1.8%. The solubility (in general, how much of the substance goes into solution per volume) in data set [3] turned out to be 1750 µg/mL. In the data set on HepG2 [4], this molecule returned an IC50 of 53.9 µg/mL.
